Results from different studies.
Protocols differ between the studies behind these lines.
Target: Insulin-like growth factor 1 receptor (IGF1R, Homo sapiens, UniProt P08069)

| read-out | mode | method | concentration | measurement | result | Structure (SMILES) |
| --- | --- | --- | --- | --- | --- | --- |
| cell-free assay |  |  | 1 µM | remaining signal | 36% | C#Cc1cnc(Nc2ccnc(CO)c2)nc1Nc1ccccc1S(C)(=O)=NC#N (stereo not drawn) |
| cell-free assay |  | competition with immobilised ligand | 25 µM | remaining binding | 100% | N#Cc1ccc(NC(=O)Nc2ccccc2)cc1 |
| enzyme activity | inhibitor |  | 1 µM | inhibition | 3% | CC#CC(=O)N1CCC[C@H]1c1nc(-c2ccc(C(=O)Nc3ccccn3)cc2)c2c(N)nccn12 |
| binding |  |  | 1 µM | remaining binding | 100% | CN1CCN(C(=O)c2ccc(NC(=O)Nc3ccc(N(C)c4ccnc(Nc5ccc(CS(C)(=O)=O)cc5)n4)cc3)cc2)CC1 |
| binding |  | competition with immobilised ligand | 0.5 µM | remaining binding | 98% | CCCCC(=O)Nc1ccc(-c2ccc3ncn(CCC)c(=O)c3c2)cn1 |
| binding |  |  | 1 µM | remaining binding | 93% | COc1ccc2oc(-c3ccc4nc(N)oc4c3)c/c(=N\c3ccccc3NC(=O)CCN)c2c1 |
| cell-free assay |  |  | 1 µM | inhibition | 14% | C=CC(=O)N1CCC([C@@H]2CCNc3c(C(N)=O)c(-c4ccc(Oc5ccccc5)cc4)nn32)CC1 |
| binding |  |  | 0.1 µM | remaining binding | 83% | C1=C/COCc2cc(ccc2OCCN2CCCC2)Nc2nccc(n2)-c2cccc(c2)COC/1 |
| binding |  |  | 1 µM | remaining binding | 100% | C[C@H]1CC[C@H](n2c3cnccc3c3cnc(Nc4ccc5c(n4)CCN(C(=O)CO)C5)nc32)CC1 |
